Test [1] relates to PC-12. Nature of the test: Inhibition of H202-induced apoptosis in rat PC-12 cells assessed as viable cells at 25 uM after 24 hrs by Annexin-V-FITC/PI-staining based flow cytometric analysis (reference value: 52.01%). Conditions: read-out: Activity. Type of test: functional. Summed up: (§1)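 PC12 cells seeded 2 × 10⁵/well for 24 h, pretreated 24 h with 12.5, 25, 50 or 100 µM compound, then given fresh medium containing 650 µM H2O2. Harvested cells washed in binding buffer, stained 5 min with Annexin V-FITC/PI, analysed by flow cytometry.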

The subject of test [2] is PC-12. The test can be described thus: Cytoprotection activity against H2O2-induced rat PC12-shNT cell assessed as cell viability at 12.5 to 100 uM pretreated for 24 hrs followed by H2O2 challenge and measured after 24 hrs by MTT assay. The following applies: dose 12.5-100 µM, time 48.0 hrs. Type of test: functional, cell-based. Summed up:
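PC12 lines made by lentiviral shRNA against rat Nrf2 (shNrf2-2) or scrambled control (shNT), selected with 0.5 mg/mL G418, knockdown confirmed by Western blot. Pretreated 24 h with 12.5, 25.0, 50.0 or 100 µM compound, then H2O2 for 24 h; viability by MTT; mean ± SD, three independent experiments.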

For test [3], the system named is Mus musculus. Nature of the test: Neuroprotective activity against lesioned C57BL/6 mouse model of Parkinson's disease assessed as increase in number of TH positive cells at 50 to 100 mg/kg , po administered for 2 week before MPTP stimulation by Immuno histochemistry assays. It is filed as functional. Conditions: dose 50-100 mg/kg, time 2 weeks. Summed up:
(§2)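 Male 10-week-old C57BL/6 mice (20–23 g), n = 6/group. Prophylactic: oral compound (50 or 100 mg/kg in saline) 2 weeks, then MPTP-HCl 25 mg/kg i.p. in week 3. Therapeutic: MPTP-HCl 25 mg/kg i.p. 1 week, then oral 100 mg/kg 2 weeks. Saline vehicle. Pole/rotarod training last 3 days; TH immunohistochemistry on SNpc and striatum.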

For test [4], the target named is T1, Nuclear factor erythroid 2-related factor 2 (Rattus norvegicus) (UniProt O54968).
T1 sequence (whole entry): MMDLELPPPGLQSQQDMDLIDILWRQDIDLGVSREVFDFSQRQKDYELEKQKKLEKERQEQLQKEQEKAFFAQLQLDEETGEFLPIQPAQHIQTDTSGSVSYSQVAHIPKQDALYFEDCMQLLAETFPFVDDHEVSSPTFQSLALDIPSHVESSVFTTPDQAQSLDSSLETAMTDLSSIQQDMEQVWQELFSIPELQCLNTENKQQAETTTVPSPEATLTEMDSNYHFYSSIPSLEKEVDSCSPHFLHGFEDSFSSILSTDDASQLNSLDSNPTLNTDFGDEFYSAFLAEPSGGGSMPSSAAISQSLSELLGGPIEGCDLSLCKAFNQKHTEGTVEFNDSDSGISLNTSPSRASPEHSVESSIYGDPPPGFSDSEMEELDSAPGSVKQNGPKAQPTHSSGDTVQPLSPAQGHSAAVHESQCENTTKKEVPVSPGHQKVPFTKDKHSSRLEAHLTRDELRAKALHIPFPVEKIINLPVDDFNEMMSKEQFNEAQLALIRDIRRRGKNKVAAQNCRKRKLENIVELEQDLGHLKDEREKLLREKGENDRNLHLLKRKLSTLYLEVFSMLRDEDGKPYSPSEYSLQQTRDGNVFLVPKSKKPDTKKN
Nature of the test: Induction of Nrf2 nuclear translocation in rat PC-12 cells assessed as Nrf2 accumulation in nucleus at 25 uM measured after 4 to 8 hrs by immunofluorescence analysis. Type of test: cell-based. The following applies: filed as activator, time 4-8 hrs. Summed up: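 PC12 cells exposed to 25 µM compound for 0, 4, 6 and 8 h; fixed in cold methanol (−20 °C, 20 min), anti-Nrf2 overnight, Dylight 594 secondary (1:500, 1 h), DAPI nuclear counterstain; imaged by fluorescence microscopy.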

The test system of test [5] is PC-12. Nature of the test: Neuroprotective activity against H2O2-induced cytotoxicity in rat PC-12 cells assessed as cell viability at 12.5 uM pretreated for 24 hrs followed by H2O2 challenge and measured after 24 hrs by MTT assay (reference value: 52.81 +/- 6%). Type of test: functional. Conditions: time 48 hrs, read-out: Activity.
The target in test [6] is T1, Nuclear factor erythroid 2-related factor 2 (Rattus norvegicus). The test can be described thus: Induction of Nrf2 nuclear translocation in rat PC-12 cells assessed as Nrf2 accumulation in nucleus at 25 uM by Western blot analysis. It is filed as cell-based. Conditions: filed as activator, time 4-8 hrs, TDE = time-dependent effect. In short, it runs like this:
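PC12 cells incubated with 25 µM compound for 4, 6 and 8 h; nuclear and cytoplasmic fractions prepared with an extraction kit; nuclear, cytosolic and total Nrf2 assessed by SDS-PAGE/PVDF Western blot. Three independent experiments.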

Test [7] relates to PC-12. The test can be described thus: Inhibition of H202-induced apoptosis in rat PC-12 cells assessed as late apoptotic cells at 25 uM after 24 hrs by Annexin-V-FITC/PI-staining based flow cytometric analysis (reference value: 32.5%). It is filed as functional. Details: scale not given: the % may be the effect or the level left. Summed up: as §1
Test [8] deals with Mus musculus. Nature of the test: Neuroprotective activity in lesioned C57BL/6 mouse model of Parkinson's disease assessed as increase in time spent on rotarod at 100 mg/kg, po administered for 2 week before MPTP stimulation by rotarod test. It is filed as functional. The following applies: time 2 weeks. Summed up: as §2
In test [9] the test system is PC-12. The test can be described thus: Inhibition of H202-induced apoptosis in rat PC-12 cells assessed as viable cells at 50 uM after 24 hrs by Annexin-V-FITC/PI-staining based flow cytometric analysis (reference value: 52.01%). Type of test: functional. The following applies: read-out: Activity. Summed up: as §1
Test [10] concerns PC-12. Nature of the test: Inhibition of H202-induced apoptosis in rat PC-12 cells assessed as necrotic cells at 50 uM after 24 hrs by Annexin-V-FITC/PI-staining based flow cytometric analysis (reference value: 0.33%). The arrangement: scale not given: the % may be the effect or the level left. It is filed as functional. Summed up: as §1
Test [11] concerns Mus musculus. The test can be described thus: Neuroprotective activity against lesioned C57BL/6 mouse model of Parkinson's disease assessed as upregulation of Nrf2 in SNpc and striatum area at 100 mg/kg , po administered for 2 week before MPTP stimulation by Immuno histochemistry assays. Type of test: functional, organism-based. The following applies: Brain, time 2.0 weeks. In short, it runs like this:
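Prophylactic regimen in male C57BL/6 mice (n = 6): oral compound 100 mg/kg in saline 2 weeks, then MPTP-HCl 25 mg/kg i.p. in week 3. Nrf2 immunohistochemistry in striatum and SNpc, quantified as Nrf2-immunopositive density relative to total area; mean ± SD.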

For test [12], the system named is PC-12. Nature of the test: Inhibition of H202-induced apoptosis in rat PC-12 cells assessed as early apoptotic cells at 100 uM after 24 hrs by Annexin-V-FITC/PI-staining based flow cytometric analysis (reference value: 15.16%). It is filed as functional. The arrangement: scale not given: the % may be the effect or the level left. In short, it runs like this: as §1

Test [13] relates to PC-12. The test can be described thus: Inhibition of H202-induced apoptosis in rat PC-12 cells assessed as early apoptotic cells at 25 uM after 24 hrs by Annexin-V-FITC/PI-staining based flow cytometric analysis (reference value: 15.16%). It is filed as functional. The arrangement: scale not given: the % may be the effect or the level left. In short, it runs like this: as §1

Test [14] concerns PC-12. The test can be described thus: Neuroprotective activity against H2O2-induced cytotoxicity in rat PC-12 cells assessed as cell viability at 100 uM pretreated for 24 hrs followed by H2O2 challenge and measured after 24 hrs by MTT assay (reference value: 52.81 +/- 6%). It is filed as functional, cell-based. Conditions: time 48.0 hrs.
The subject of test [15] is PC-12. The test can be described thus: Inhibition of H202-induced apoptosis in rat PC-12 cells assessed as necrotic cells at 100 uM after 24 hrs by Annexin-V-FITC/PI-staining based flow cytometric analysis (reference value: 0.33%). Details: scale not given: the % may be the effect or the level left. Type of test: functional. In short, it runs like this:
as §1

Test [16] deals with Mus musculus. The test can be described thus: Neuroprotective activity in lesioned C57BL/6 mouse model of Parkinson's disease assessed as assessed as reduction in climbing down time at 50 mg/kg, po administered for 2 week before MPTP stimulation by pole test. It is filed as functional. Conditions: C57BL/6, po, 336 h, time 2 weeks. In short, it runs like this: as §2

Activity calls are given as the source filed them. No cut-off for these calls is given here.

As to `COc1ccccc1/C=C/C=C/C(=O)N1CCCCC1`, in the test on PC-12 [1], the viability at 25 µM worked out at 69%. Besides, the result (in the test with PC-12 [2]; in test [4]; with Mus musculus [11]; with PC-12 [14]) was Active. Further, the Activity with Mus musculus [3] was 30.7%; in test [6] it was “Tde”; in the test on PC-12 [7], 18.04%; in the test on PC-12 [10], 0.26%; in the test with PC-12 [12] it was 12.11%; in the test on PC-12 [13], 12.72%. The Activity in the test with PC-12 [15] was determined as 0.57%. For the same molecule, the viability at 12.5 µM with PC-12 [5] was 88.8%. In the test on Mus musculus [8], the Time is 226.2 s. Further, the viability at 50 µM in the test with PC-12 [9] amounted to 74.8%. In addition, the inhibition in vivo at 50 mg/kg in the test on Mus musculus [16] was determined as 38.1%.
